Measurements reported in PMC7127737 (Bioorganic & Medicinal Chemistry Letters, 2008).

Assays:
human CpA = target: T1, human CpA (Homo sapiens, UniProt P15085); experiment: Inhibition of recombinant human CpA, fluorescence assay; format: biochemical; details: for more potent inhibition of CpA relative to 1a: compared with 1a; for selectivity for ACE2 versus CpA: ratio of Ki Apps CpA/ACE2
T1 sequence (P15085 111-419): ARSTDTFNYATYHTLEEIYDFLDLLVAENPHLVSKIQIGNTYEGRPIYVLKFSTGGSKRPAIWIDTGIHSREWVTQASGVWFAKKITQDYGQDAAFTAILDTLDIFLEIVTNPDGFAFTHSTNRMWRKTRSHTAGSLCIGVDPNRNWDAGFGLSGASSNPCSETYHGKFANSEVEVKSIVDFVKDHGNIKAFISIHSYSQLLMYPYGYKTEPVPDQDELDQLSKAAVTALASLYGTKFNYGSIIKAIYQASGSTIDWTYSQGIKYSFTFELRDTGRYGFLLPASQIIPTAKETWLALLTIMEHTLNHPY
Method in brief: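 Recombinant human CpA (37 nM) was run with 30 μM Abz-Gly-Gly-Nph-OH, and recombinant human ACE2 (0.4 nM) with 30 μM MCA-Tyr-Val-Ala-Asp-Ala-Pro-Lys(DNP)-OH. Both used 50 mM Hepes pH 7.5, 1 μM Zn(OAc)2, 100 μM TCEP, 300 μM CHAPS and 300 mM NaCl. Compound was pre-incubated before substrate; read-out was fluorescence. Ki App is the mean of ≥2 assays; selectivity is the CpA/ACE2 Ki App ratio.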

human ACE = human ACE (Homo sapiens, UniProt P12821); experiment: Inhibition of recombinant human ACE, fluorescence assay; format: biochemical; details: ratio of Ki Apps ACE/ACE2
Method in brief: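 Buffer: 50 mM Hepes, 300 mM NaCl, 300 μM CHAPS, 1 μM Zn(OAc)2, 100 μM TCEP, pH 7.5. Thiols were diluted from 10 mM stocks in 50% aqueous acetonitrile and pre-incubated before substrate addition. Values are means of ≥2 assays.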

human NEP = human NEP (Homo sapiens, UniProt P08473); experiment: Inhibition of recombinant human NEP, fluorescence assay; format: biochemical; details: ratio of Ki Apps NEP/ACE2
Method in brief: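 Fluorescence protease assays, both in 50 mM Hepes pH 7.5 with 1 μM Zn(OAc)2, 100 μM TCEP, 300 μM CHAPS and 300 mM NaCl. NEP: recombinant human enzyme (0.15 nM) with 2 μM FAM-[…]TAMRA)-NH2. ACE2: recombinant human enzyme (0.4 nM) with 30 μM MCA-Tyr-Val-Ala-Asp-Ala-Pro-Lys(DNP)-OH. Compound was pre-incubated before substrate. Ki App is the mean of ≥2 assays; the NEP/ACE2 ratio gives selectivity.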

ACE2 = details: read-out: ACE2 IC50; reversible inhibitor; cited from earlier work

Sequence of human NEP (P08473 whole entry): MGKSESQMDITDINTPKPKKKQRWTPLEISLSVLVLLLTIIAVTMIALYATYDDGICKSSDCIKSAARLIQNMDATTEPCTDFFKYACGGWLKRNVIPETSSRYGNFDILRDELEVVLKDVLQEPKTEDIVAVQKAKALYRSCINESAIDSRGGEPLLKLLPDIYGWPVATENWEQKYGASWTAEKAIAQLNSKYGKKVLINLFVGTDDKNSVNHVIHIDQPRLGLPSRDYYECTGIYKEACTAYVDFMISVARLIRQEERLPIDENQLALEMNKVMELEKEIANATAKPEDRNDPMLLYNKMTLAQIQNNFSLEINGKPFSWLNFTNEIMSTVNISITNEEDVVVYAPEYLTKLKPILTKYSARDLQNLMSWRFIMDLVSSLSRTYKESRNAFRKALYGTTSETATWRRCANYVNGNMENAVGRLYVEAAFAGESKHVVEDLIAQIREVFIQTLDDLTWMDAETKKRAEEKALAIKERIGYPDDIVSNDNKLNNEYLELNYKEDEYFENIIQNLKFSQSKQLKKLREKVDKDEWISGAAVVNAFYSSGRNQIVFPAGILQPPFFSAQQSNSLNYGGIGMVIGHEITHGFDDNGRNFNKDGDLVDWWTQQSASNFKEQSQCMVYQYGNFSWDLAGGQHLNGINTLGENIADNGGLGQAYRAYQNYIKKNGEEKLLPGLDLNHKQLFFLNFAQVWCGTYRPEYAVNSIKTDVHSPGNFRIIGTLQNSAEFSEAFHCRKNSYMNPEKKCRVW
Sequence of human ACE (P12821 30-1306): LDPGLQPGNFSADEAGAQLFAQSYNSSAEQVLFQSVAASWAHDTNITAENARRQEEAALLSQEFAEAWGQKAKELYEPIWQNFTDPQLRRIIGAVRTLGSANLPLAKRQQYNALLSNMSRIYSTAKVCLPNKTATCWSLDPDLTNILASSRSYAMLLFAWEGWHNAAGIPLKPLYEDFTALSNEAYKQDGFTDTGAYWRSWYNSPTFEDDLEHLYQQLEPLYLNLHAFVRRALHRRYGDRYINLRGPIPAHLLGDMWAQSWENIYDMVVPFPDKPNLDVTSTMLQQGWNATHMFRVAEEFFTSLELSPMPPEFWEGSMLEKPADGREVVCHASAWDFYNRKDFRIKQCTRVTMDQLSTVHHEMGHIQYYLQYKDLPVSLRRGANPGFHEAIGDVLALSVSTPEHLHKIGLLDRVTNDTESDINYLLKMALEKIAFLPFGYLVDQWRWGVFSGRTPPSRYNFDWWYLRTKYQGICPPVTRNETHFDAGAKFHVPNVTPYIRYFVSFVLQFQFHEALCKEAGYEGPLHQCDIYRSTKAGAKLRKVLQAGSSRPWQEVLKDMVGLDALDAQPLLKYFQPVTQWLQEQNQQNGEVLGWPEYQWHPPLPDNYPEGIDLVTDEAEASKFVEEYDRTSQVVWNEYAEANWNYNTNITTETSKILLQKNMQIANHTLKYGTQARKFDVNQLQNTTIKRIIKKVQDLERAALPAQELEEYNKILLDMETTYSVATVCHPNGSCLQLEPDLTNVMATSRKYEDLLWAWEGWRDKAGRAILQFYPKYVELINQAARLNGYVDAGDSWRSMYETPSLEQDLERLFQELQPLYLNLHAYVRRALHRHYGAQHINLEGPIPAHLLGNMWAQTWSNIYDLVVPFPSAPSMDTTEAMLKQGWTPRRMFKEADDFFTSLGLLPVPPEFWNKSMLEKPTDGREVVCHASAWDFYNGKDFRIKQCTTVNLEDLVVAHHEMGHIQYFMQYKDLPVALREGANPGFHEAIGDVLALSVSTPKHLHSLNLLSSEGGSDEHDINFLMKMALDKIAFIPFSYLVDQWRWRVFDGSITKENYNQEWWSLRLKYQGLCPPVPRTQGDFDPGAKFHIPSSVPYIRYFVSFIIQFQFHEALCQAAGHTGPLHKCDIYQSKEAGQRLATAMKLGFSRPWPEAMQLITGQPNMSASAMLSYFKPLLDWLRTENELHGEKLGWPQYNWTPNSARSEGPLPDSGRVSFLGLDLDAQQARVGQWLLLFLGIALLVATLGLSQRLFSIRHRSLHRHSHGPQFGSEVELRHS

Row | Structure (SMILES) | more potent inhibition of CpA relative to 1a (human CpA) [fold] | selectivity for ACE2 versus ACE (human ACE) [fold] | selectivity for ACE2 versus CpA (human CpA) [fold] | selectivity for ACE2 versus NEP (human NEP) [fold] | IC50 (ACE2) [pM]
1 | CC[C@@H](C)[C@H](S)C(=O)N[C@@H](Cc1ccc(O)cc1)C(=O)O [1e, N-[(2S,3R)-2-Mercapto-3-methylpentanoyl]-L-tyrosine] | > 10 | – | – | – | –
2 | CC(C)C[C@H](N[C@@H](Cc1cncn1Cc1cc(Cl)cc(Cl)c1)C(=O)O)C(=O)O [MLN-4760] | – | – | – | – | 440
3 | CC[C@@H](C)[C@H](S)C(=O)N[C@@H](Cc1cccc2ccccc12)C(=O)O [1f, N-[(2S,3R)-2-Mercapto-3-methylpentanoyl]-3-(1-naphthalenyl)-L-alanine] | – | > 100 | > 100 | – | –
4 | CC[C@@H](C)[C@H](S)C(=O)N[C@@H](Cc1ccccc1)C(=O)O [1d, N-[(2S,3R)-2-Mercapto-3-methylpentanoyl]-L-phenylalanine] | > 10 | – | – | – | –

The next lines start with results.

Row | more potent inhibition of CpA relative to 1a (human CpA) [fold] | selectivity for ACE2 versus ACE (human ACE) [fold] | selectivity for ACE2 versus CpA (human CpA) [fold] | selectivity for ACE2 versus NEP (human NEP) [fold] | Structure (SMILES) | IC50 (ACE2) [pM]
5 | – | > 100 | > 100 | – | CC[C@@H](C)[C@H](S)C(=O)N[C@@H](Cc1ccccc1Oc1ccccc1)C(=O)O [1j, N-[(2S,3R)-2-Mercapto-3-methylpentanoyl]-2-(phenyloxy)-L-phenylalanine] | –
6 | – | > 100 | > 100 | 5 | CC[C@@H](C)[C@H](S)C(=O)N[C@@H](Cc1ccc(Oc2ccccc2)cc1)C(=O)O [1l, N-[(2S,3R)-2-Mercapto-3-methylpentanoyl]-O-phenyl-L-tyrosine] | –
7 | – | > 100 | > 100 | 14 | CC[C@@H](C)[C@H](S)C(=O)N[C@@H](Cc1cccc(Oc2ccccc2)c1)C(=O)O [1k, N-[(2S,3R)-2-Mercapto-3-methylpentanoyl]-3-(phenyloxy)-L-phenylalanine] | –
8 | – | > 750 | > 750 | > 750 | CC[C@@H](C)[C@H](S)C(=O)N[C@@H](Cc1ccc(OCc2ccc(F)c(F)c2)cc1)C(=O)O [1r, O-[(3,4-Difluorophenyl)methyl]-N-[(2S,3R)-2-mercapto-3-methylpentanoyl]-L-tyrosine] | –
9 | – | > 100 | > 100 | – | CC[C@@H](C)[C@H](S)C(=O)N[C@@H](Cc1ccc2ccccc2c1)C(=O)O [1g, N-[(2S,3R)-2-Mercapto-3-methylpentanoyl]-3-(2-naphthalenyl)-L-alanine] | –
